Source: ChEMBL document CHEMBL4118063, “Design, synthesis and evaluation of aromatic heterocyclic derivatives as potent antifungal agents” (Eur J Med Chem, 2017)
Values after ≈ are worked out from the molar mass of the structure shown.

How the values were obtained:
Candida albicans [1] = assay: Antifungal activity against Candida albicans CPCC 400523 by broth microdilution method; format: functional
In short: (§1)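 Serial twofold-style dilution in growth medium per NCCLS broth microdilution guidelines. Compounds dissolved in DMSO before dilution. Fluconazole and itraconazole served as positive controls. MIC was read as the lowest concentration that prevents visible fungal growth.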

Cryptococcus neoformans = assay: Antifungal activity against Cryptococcus neoformans cgmcc 2.3161 by broth microdilution method; format: functional; in short: as §1
Candida albicans [2] = assay: Antifungal activity against Candida albicans ATCC SC5314 by broth microdilution method; format: functional; in short: as §1
Aspergillus fumigatus = assay: Antifungal activity against Aspergillus fumigatus GIM 3.524 by broth microdilution method; format: functional; in short: as §1
Candida tropicalis = assay: Antifungal activity against Candida tropicalis cgmcc 2.3739 by broth microdilution method; format: functional; in short: as §1
Candida albicans [3] = assay: Antifungal activity against fluconazole-resistant Candida albicans strain 103 by broth microdilution method; format: functional
In short: (§2)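 Broth serial dilution in 96-well plates per NCCLS guidelines; compounds dissolved in DMSO and serially diluted into growth medium; MIC taken as lowest concentration inhibiting visible fungal growth. Fluconazole-resistant clinical C. albicans isolates 100 and 103; fluconazole and itraconazole as positive controls.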

Candida albicans [4] = assay: Antifungal activity against fluconazole-resistant Candida albicans strain 100 by broth microdilution method; format: functional; in short: as §2
[5] = Metabolic stability in human plasma assessed as parent compound remaining at 120 mins; format: ADME, cell-free; settings: read-out: Stability
[6] = Metabolic stability in human plasma assessed as parent compound remaining at 60 mins; format: ADME, cell-free; settings: read-out: Stability

SMILES | MIC (Candida albicans [1]) [µg/mL] | MIC (Cryptococcus neoformans) [µg/mL] | MIC (Candida albicans [2]) [µg/mL] | MIC (Aspergillus fumigatus) [µg/mL] | MIC (Candida tropicalis) [µg/mL] | MIC (Candida albicans [3]) [µg/mL] | MIC (Candida albicans [4]) [µg/mL] | remaining at 2 h [5] [%] | remaining at 1 h [6] [%]
CC(C)COC(=O)[C@H](Cn1ccnc1)NC(=O)c1ccc(-c2ccccc2)o1 | > 16 | > 16 | > 16 | > 16 | 4 (≈ 10.5 µM) |  |  |  | 
CC(C)OC(=O)[C@H](Cn1ccnc1)NC(=O)c1coc(-c2ccccc2)n1 | > 16 | > 16 | > 16 | > 16 | 8 (≈ 21.7 µM) |  |  |  | 
Cc1nc(-c2ccccc2)sc1C(=O)N[C@@H](Cn1ccnc1)C(=O)OC(C)C | 2 (≈ 5.02 µM) | 16 (≈ 40.2 µM) | 2 (≈ 5.02 µM) | > 16 | 0.25 (≈ 0.627 µM) |  |  |  | 
CC(C)OC(=O)[C@H](Cn1ccnc1)NC(=O)c1cnc(-c2ccccc2)nc1 | 1 (≈ 2.64 µM) | 8 (≈ 21.1 µM) | 0.25 (≈ 0.659 µM) | > 16 | 0.0625 (≈ 0.165 µM) |  |  |  | 
CC(C)COC(=O)[C@H](Cn1ccnc1)NC(=O)c1cc(-c2ccc(F)cc2)on1 | 2 (≈ 4.99 µM) | 0.5 (≈ 1.25 µM) | 0.5 (≈ 1.25 µM) | 8 (≈ 20 µM) | 0.0312 (≈ 0.078 µM) |  |  |  | 
CC(C)OC(=O)[C@H](Cn1ccnc1)NC(=O)c1ccc(-c2ccccc2)nc1 | 4 (≈ 10.6 µM) | 16 (≈ 42.3 µM) | 2 (≈ 5.28 µM) | > 16 | 1 (≈ 2.64 µM) |  |  |  | 
CC(C)OC(=O)[C@H](Cn1ccnc1)NC(=O)c1cc(-c2ccccc2)on1 | 0.5 (≈ 1.36 µM) | 0.5 (≈ 1.36 µM) | 0.25 (≈ 0.679 µM) | 4 (≈ 10.9 µM) | 0.0625 (≈ 0.17 µM) |  |  |  | 
CC(C)COC(=O)[C@H](Cn1ccnc1)NC(=O)c1cc(-c2ccccc2F)on1 | 0.125 (≈ 0.312 µM) | 0.25 (≈ 0.624 µM) | 0.0312 (≈ 0.078 µM) | 4 (≈ 9.99 µM) | 0.0312 (≈ 0.078 µM) | 0.5 (≈ 1.25 µM) | 0.125 (≈ 0.312 µM) | 61.4 | 74.6
